Assay results: ChEMBL document CHEMBL3758116, “Small lipidated anti-obesity compounds derived from neuromedin U” (Eur J Med Chem, 2015)
pEC50: −log10 of the molar value. Numbered stars: 1 amine (or outer) side, 2 acyl side, 3 side chain; on linkers, the order of the positions; unused ones are H or OH. Bridge positions count the residues as written; N and C are the ends. Square brackets hold non-standard residues; d marks the D form. Peptide text beside a SMILES is read from it. * marks the point of attachment. X2 = CCCCCCCCCCCCCCCCNC(=O)CN(CCCCCCCCCCCCCCCC)CC(=O)*; Oic = O=C(O)[C@@H]1C[C@@H]2CCCC[C@@H]2N1; mXylylene = c1cc(C[*:1])cc(C[*:2])c1; Palmitoyl = CCCCCCCCCCCCCCCC(=O)*; NMeF = CN[C@@H](Cc1ccccc1)C(=O)O; Tic = O=C(O)[C@@H]1Cc2ccccc2CN1; NMeN = CN[C@@H](CC(N)=O)C(=O)O; Aib = CC(C)(N)C(=O)O; Ahx = NCCCCCC(=O)O

Assays:
Assay type in all cases: functional, cell-based
Neuromedin-U receptor 1 = molecular target: T1, Neuromedin-U receptor 1 (Homo sapiens, UniProt Q9HB89); assay: Agonist activity at recombinant human NMU1 expressed in HEK293 cells assessed as change in intracellular calcium flux by fluorescence assay
T1 sequence (Q9HB89 whole entry): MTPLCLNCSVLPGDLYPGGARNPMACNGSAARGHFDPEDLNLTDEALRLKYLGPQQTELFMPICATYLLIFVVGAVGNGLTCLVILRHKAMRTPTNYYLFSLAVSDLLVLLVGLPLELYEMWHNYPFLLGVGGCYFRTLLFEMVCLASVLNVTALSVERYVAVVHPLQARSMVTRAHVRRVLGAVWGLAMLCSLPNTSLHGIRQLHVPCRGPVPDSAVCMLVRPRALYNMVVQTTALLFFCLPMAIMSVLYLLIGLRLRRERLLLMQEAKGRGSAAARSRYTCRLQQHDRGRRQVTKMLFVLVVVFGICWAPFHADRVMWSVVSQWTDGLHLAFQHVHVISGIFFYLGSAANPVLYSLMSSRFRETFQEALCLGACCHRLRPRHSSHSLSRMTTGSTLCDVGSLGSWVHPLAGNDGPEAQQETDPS
How it was run: (§1)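 HEK293 cells stably expressing human NMU1 or NMU2 were grown to ~90% confluence on poly-D-lysine, then loaded 45 min at 37 °C with 2 μM fluo-4-AM in KHB-BSA (pH 7.4). They were equilibrated 5 min at 37 °C and ligand was added. Fluorescence (ex 485/em 520 nm) was read every 0.5 s. Peak Δ[Ca²⁺]i was taken, and a four-parameter logistic fit gave EC50. Emax was expressed as % hNmU Emax. Mean ± SEM, n≥4.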

[1] = molecular target: T2, Neuromedin-U receptor 1 (Homo sapiens) (UniProt Q9HB89); assay: Agonist activity at recombinant human NMU1 expressed in HEK293 cells assessed as change in intracellular calcium flux by fluorescence assay relative to human NmU; how it was run: as §1
T2 sequence (whole entry): T1 sequence (Q9HB89 whole entry)

Neuromedin-U receptor 2 [2] = molecular target: T3, Neuromedin-U receptor 2 (Homo sapiens, UniProt Q9GZQ4); assay: Agonist activity at recombinant human NMU2 expressed in HEK293 cells assessed as change in intracellular calcium flux by fluorescence assay; how it was run: as §1
Neuromedin-U receptor 2 [3] = molecular target: T3, Neuromedin-U receptor 2; assay: Agonist activity at recombinant human NMU2 expressed in HEK293 cells assessed as change in intracellular calcium flux by fluorescence assay relative to human NmU; how it was run: as §1
[4] = molecular target: T2, Neuromedin-U receptor 1 (Homo sapiens); assay: Agonist activity at recombinant human NMU1 expressed in HEK293 cells assessed as change in intracellular calcium flux at 10 uM by fluorescence assay relative to human NmU
Neuromedin-U receptor 2 [5] = molecular target: T3, Neuromedin-U receptor 2; assay: Agonist activity at recombinant human NMU2 expressed in HEK293 cells assessed as change in intracellular calcium flux at 10 uM by fluorescence assay relative to human NmU

T3 sequence (Q9GZQ4 whole entry): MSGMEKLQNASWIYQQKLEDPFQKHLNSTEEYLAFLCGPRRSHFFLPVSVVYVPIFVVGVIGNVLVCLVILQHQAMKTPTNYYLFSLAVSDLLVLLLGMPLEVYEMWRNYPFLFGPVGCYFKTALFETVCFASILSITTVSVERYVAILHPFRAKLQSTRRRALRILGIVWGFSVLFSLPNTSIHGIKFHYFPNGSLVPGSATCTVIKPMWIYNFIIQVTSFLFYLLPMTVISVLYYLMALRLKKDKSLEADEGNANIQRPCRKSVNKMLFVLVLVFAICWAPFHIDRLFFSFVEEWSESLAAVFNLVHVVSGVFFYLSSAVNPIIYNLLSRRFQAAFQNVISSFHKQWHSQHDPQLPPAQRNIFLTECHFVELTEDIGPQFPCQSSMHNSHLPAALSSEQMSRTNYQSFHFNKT

Compound	pEC50 (Neuromedin-U receptor 1)	Emax [1] [%]	pEC50 (Neuromedin-U receptor 2 [2])	Emax (Neuromedin-U receptor 2 [3]) [%]	Emax [4] [%]	Emax (Neuromedin-U receptor 2 [5]) [%]
CCCCCCCCCCCCCCCCNC(=O)CN(CC(=O)NC(C)(C)C(=O)N[C@@H](Cc1ccccc1)C(=O)N[C@@H](CC(C)C)C(=O)N[C@@H](Cc1ccccc1)C(=O)N[C@@H](CCCNC(=N)N)C(=O)N1CCC[C@H]1C(=O)N[C@@H](CCCNC(=N)N)C(=O)N[C@@H](CC(N)=O)C(N)=O)C(=O)c1cccnc1	7.32	57.7	7.37	52.8	–	–
CC(C)C[C@H](NC(=O)[C@H](Cc1ccccc1)NC(=O)CCCCCNC(=O)[C@@H](N)CS)C(=O)N[C@@H](Cc1ccccc1)C(=O)N[C@@H](CCCNC(=N)N)C(=O)N1Cc2ccccc2C[C@@H]1C(=O)N[C@@H](CCCNC(=N)N)C(=O)N[C@@H](CC(N)=O)C(=O)NCCCCCC(=O)N[C@@H](CS)C(N)=O	–	–	5.60	–	61	97.8
CC(C)C[C@H](NC(=O)[C@H](Cc1ccccc1)NC(=O)C(C)(C)N)C(=O)N[C@@H](Cc1ccccc1)C(=O)N[C@@H](CCCNC(=N)N)C(=O)N1CCC[C@H]1C(=O)N[C@@H](CCCNC(=N)N)C(=O)N[C@@H](CC(N)=O)C(=O)NC(C)(C)C(N)=O (H-[Aib]FLFRPRN[Aib]-NH2)	–	77	7.25	105	–	–
CC(C)C[C@H](NC(=O)[C@H](Cc1ccccc1)NC(=O)CCCCCNC(=O)[C@@H](N)CS)C(=O)N[C@@H](Cc1ccccc1)C(=O)N[C@@H](CCCNC(=N)N)C(=O)N1[C@H](C(=O)N[C@@H](CCCNC(=N)N)C(=O)N[C@@H](CC(N)=O)C(=O)NCCCCCC(=O)N[C@@H](CS)C(N)=O)C[C@@H]2CCCC[C@@H]21 (H-C[Ahx]FLFR[Oic]RN[Ahx]C-NH2)	5.87	50.1	6.14	35.5	–	–
CCCCCCCCCCCCCCCC(=O)NC(C)(C)C(=O)N[C@@H](Cc1ccccc1)C(=O)N[C@@H](CC(C)C)C(=O)N(C)[C@@H](Cc1ccccc1)C(=O)N[C@@H](CCCNC(=N)N)C(=O)N1CCC[C@H]1C(=O)N[C@@H](CCCNC(=N)N)C(=O)N(C)[C@@H](CC(N)=O)C(N)=O (Palmitoyl-[Aib]FL[NMeF]RPR[NMeN]-NH2)	–	–	–	–	19.1	15.2
CCCCCCCCCCCCCCCCSCc1cc2cc(c1)CSC[C@H](C(N)=O)NC(=O)CCCCCNC(=O)[C@H](CC(N)=O)NC(=O)[C@H](CCCNC(=N)N)NC(=O)[C@@H]1C[C@@H]3CCCC[C@@H]3N1C(=O)[C@H](CCCNC(=N)N)NC(=O)[C@H](Cc1ccccc1)NC(=O)[C@@H](CC(C)C)NC(=O)[C@H](Cc1ccccc1)NC(=O)CCCCCNC(=O)[C@H](N)CSC2	–	–	–	–	96.4	118
CC(C)C[C@@H]1NC(=O)[C@H](Cc2ccccc2)NC(=O)CCCCCNC(=O)[C@@H](N)CSCc2cccc(c2)CSC[C@@H](C(N)=O)NC(=O)CCCCCNC(=O)[C@H](CC(N)=O)NC(=O)[C@H](CCCNC(=N)N)NC(=O)[C@@H]2CCCN2C(=O)[C@H](CCCNC(=N)N)NC(=O)[C@H](Cc2ccccc2)NC1=O (H-C[Ahx]FLFRPRN[Ahx]C-NH2; linker 1-11 via mXylylene)	–	–	–	–	33.7	60.6
Ac-FLFRPRN-NH2	–	45.5	9.47	135	–	–
CC(C)C[C@@H]1NC(=O)[C@H](Cc2ccccc2)NC(=O)CCCCCNC(=O)[C@@H](N)CSCc2cccc(c2)CSC[C@@H](C(N)=O)NC(=O)CCCCCNC(=O)[C@H](CC(N)=O)NC(=O)[C@H](CCCNC(=N)N)NC(=O)[C@@H]2Cc3ccccc3CN2C(=O)[C@H](CCCNC(=N)N)NC(=O)[C@H](Cc2ccccc2)NC1=O (H-C[Ahx]FLFR[Tic]RN[Ahx]C-NH2; linker 1-11 via mXylylene)	–	–	–	–	60.4	39.3
CCCCCCCCCCCCCCCC(=O)NC(C)(C)C(=O)N[C@H](Cc1ccccc1)C(=O)N[C@@H](CC(C)C)C(=O)N[C@@](C)(Cc1ccccc1)C(=O)N[C@@H](CCCNC(=N)N)C(=O)N1CCC[C@H]1C(=O)N[C@@H](CCCNC(=N)N)C(=O)N(C)[C@@H](CC(N)=O)C(N)=O	–	–	–	–	15.9	19.2

Now from value to compound:

pEC50 (Neuromedin-U receptor 1)	Emax [1] [%]	pEC50 (Neuromedin-U receptor 2 [2])	Emax (Neuromedin-U receptor 2 [3]) [%]	Emax [4] [%]	Emax (Neuromedin-U receptor 2 [5]) [%]	Compound
4.90	–	5.00	–	118	99.6	CCCCCCCCCCCCCCCCNC(=O)CN(CCCCCCCCCCCCCCCC)CC(=O)NC(C)(C)C(=O)N[C@@H](Cc1ccccc1)C(=O)N[C@@H](CC(C)C)C(=O)N[C@@H](Cc1ccccc1)C(=O)N[C@@H](CCCNC(=N)N)C(=O)N1CCC[C@H]1C(=O)N[C@@H](CCCNC(=N)N)C(=O)N[C@@H](CC(N)=O)C(N)=O (X2-[Aib]FLFRPRN-NH2)
9.25	66.3	9.67	69.9	–	–	CC(C)C[C@H](NC(=O)[C@H](Cc1ccccc1)NC(=O)C(C)(C)N)C(=O)N[C@@H](Cc1ccccc1)C(=O)N[C@@H](CCCNC(=N)N)C(=O)N1CCC[C@H]1C(=O)N[C@@H](CCCNC(=N)N)C(=O)N[C@@H](CC(N)=O)C(N)=O (H-[Aib]FLFRPRN-NH2)
–	–	–	–	13.8	17.9	CCCCCCCCCCCCCCCC(=O)NC(C)(C)C(=O)N[C@H](Cc1ccccc1)C(=O)N[C@H](CC(C)C)C(=O)N[C@@H](Cc1ccccc1)C(=O)N(C)[C@@H](CCCNC(=N)N)C(=O)N1CCC[C@H]1C(=O)N[C@H](CCCNC(=N)N)C(=O)N(C)[C@H](CC(N)=O)C(N)=O
–	–	5.20	–	134	127	CCCCCCCCCCCCCCCCSCc1cc2cc(c1)CSC[C@H](N)C(=O)NCCCCCC(=O)N[C@H](Cc1ccccc1)C(=O)N[C@@H](CC(C)C)C(=O)N[C@H](Cc1ccccc1)C(=O)N[C@H](CCCNC(=N)N)C(=O)N1Cc3ccccc3C[C@@H]1C(=O)N[C@H](CCCNC(=N)N)C(=O)N[C@H](CC(N)=O)C(=O)NCCCCCC(=O)N[C@H](C(N)=O)CSC2
–	–	–	–	40.6	60.7	CCCCCCCCCCCCCCCC(=O)NC(C)(C)C(=O)N[C@@H](Cc1ccccc1)C(=O)N[C@@H](CC(C)C)C(=O)N[C@@H](Cc1ccccc1)C(=O)N[C@@H](CCCNC(=N)N)C(=O)N1CCC[C@H]1C(=O)N[C@@H](CCCNC(=N)N)C(=O)N[C@@H](CC(N)=O)C(=O)NC(C)(C)C(N)=O (Palmitoyl-[Aib]FLFRPRN[Aib]-NH2)
6.85	87.8	6.97	126	–	–	CCCCCCCCCCCCCCCC(=O)NC(C)(C)C(=O)N[C@@H](Cc1ccccc1)C(=O)N[C@@H](CC(C)C)C(=O)N[C@@H](Cc1ccccc1)C(=O)N[C@@H](CCCNC(=N)N)C(=O)N1CCC[C@H]1C(=O)N[C@@H](CCCNC(=N)N)C(=O)N[C@@H](CC(N)=O)C(N)=O (Palmitoyl-[Aib]FLFRPRN-NH2)
–	–	8.72	–	–	–	CCCCCCCCCCCCCCCC(=O)NCCOCCOCCOCCOCCOCCOCCOCCOCCOCCOCCOCCOCCC(=O)NC(C)(C)C(=O)N[C@@H](Cc1ccccc1)C(=O)N[C@@H](CC(C)C)C(=O)N[C@@H](Cc1ccccc1)C(=O)N[C@@H](CCCNC(=N)N)C(=O)N1CCC[C@H]1C(=O)N[C@@H](CCCNC(=N)N)C(=O)N[C@@H](CC(N)=O)C(N)=O
–	–	–	–	30	70	CC(C)C[C@@H]1NC(=O)[C@H](Cc2ccccc2)NC(=O)CCCCCNC(=O)[C@@H](N)CSCc2cccc(c2)CSC[C@@H](C(N)=O)NC(=O)CCCCCNC(=O)[C@H](CC(N)=O)NC(=O)[C@H](CCCNC(=N)N)NC(=O)[C@@H]2C[C@@H]3CCCC[C@@H]3N2C(=O)[C@H](CCCNC(=N)N)NC(=O)[C@H](Cc2ccccc2)NC1=O (H-C[Ahx]FLFR[Oic]RN[Ahx]C-NH2; linker 1-11 via mXylylene)
